“Also recorded” adds a separate entry of the source. Where two headings read alike, the source gives them in different places.
What was measured:
Jack bean urease [1] = biological target: T1, Jack bean urease (Canavalia ensiformis, UniProt P07374); experiment: In vitro urease inhibitory activity; format: biochemical
Hemolytic activity = format: cell-based; details: bovine, erythrocyte (RBC) suspension, pH 7.4
Procedure, shortened: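 Bovine blood collected in EDTA, diluted in 0.9% NaCl and centrifuged at 1000 × g for 10 min. Erythrocytes were resuspended in PBS pH 7.4. Test compound solution (10 mg/mL stock) was mixed with the RBC suspension and incubated 30 min at room temperature. PBS served as negative control, Triton X-100 as positive control. Triplicate runs; mean ± SEM; % hemolysis calculated by formula.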

Jack bean urease [2] = biological target: T1, Jack bean urease; experiment: Kinetic analysis of urease inhibition; format: biochemical
Procedure, shortened: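 Jack bean urease (5 U/mL enzyme solution) in potassium phosphate buffer (10 mM K2HPO4, 1 mM EDTA, 10 mM LiCl, pH 8.2) at 37 °C. Ammonia read by indophenol method at 625 nm. Initial velocities taken from per-minute readings up to 10 min. Mode from Lineweaver–Burk plots; Ki from secondary plot with linear least-squares fit.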

T1 sequence (P07374 whole entry, looked up): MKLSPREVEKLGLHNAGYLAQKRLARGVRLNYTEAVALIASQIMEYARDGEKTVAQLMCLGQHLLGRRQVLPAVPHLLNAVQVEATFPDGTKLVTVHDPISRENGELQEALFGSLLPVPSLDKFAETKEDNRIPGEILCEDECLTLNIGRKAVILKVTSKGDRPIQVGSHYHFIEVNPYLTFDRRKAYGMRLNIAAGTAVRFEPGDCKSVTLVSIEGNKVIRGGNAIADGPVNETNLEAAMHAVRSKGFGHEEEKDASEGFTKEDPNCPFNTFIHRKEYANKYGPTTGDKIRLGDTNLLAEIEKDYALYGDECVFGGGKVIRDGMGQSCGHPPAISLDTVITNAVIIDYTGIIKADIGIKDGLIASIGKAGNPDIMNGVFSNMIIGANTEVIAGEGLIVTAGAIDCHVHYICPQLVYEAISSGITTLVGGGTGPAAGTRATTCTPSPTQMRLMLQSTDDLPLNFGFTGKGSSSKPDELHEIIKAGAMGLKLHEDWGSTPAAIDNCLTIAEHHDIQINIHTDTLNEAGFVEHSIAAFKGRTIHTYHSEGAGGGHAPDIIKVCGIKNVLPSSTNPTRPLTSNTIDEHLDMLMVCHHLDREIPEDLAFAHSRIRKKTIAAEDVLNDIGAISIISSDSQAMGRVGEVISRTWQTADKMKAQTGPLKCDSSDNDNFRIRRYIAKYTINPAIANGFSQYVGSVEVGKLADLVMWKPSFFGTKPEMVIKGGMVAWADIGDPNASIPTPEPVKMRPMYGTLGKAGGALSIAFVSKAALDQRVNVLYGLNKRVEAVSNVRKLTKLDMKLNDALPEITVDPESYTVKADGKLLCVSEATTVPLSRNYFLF

| IC50 (Jack bean urease [1]) | Structure (SMILES) | hemolysis at 30 min (Hemolytic activity) | other results |
| --- | --- | --- | --- |
| 0.0323 ± 0.0119 µM | Cc1cccc(NC(=O)CCCSc2nnc(CCCc3c[nH]c4ccccc34)o2)c1 [Compound 8e] | 5.92 ± 0.02% | – |
| 0.0717 ± 0.0152 µM | Cc1ccccc1NC(=O)CCCSc1nnc(CCCc2c[nH]c3ccccc23)o1 [Compound 8d] | 5.18 ± 0.03% | – |
| 0.2 ± 0.0122 µM | Cc1ccc(NC(=O)CCCSc2nnc(CCCc3c[nH]c4ccccc34)o2)c(C)c1 [Compound 8g, N-(2,4-dimethylphenyl)-4-({5-[3-(1H-indol-3-yl)propyl]-1,3,4-oxadiazol-2-yl}sulfanyl)butanamide] | 1.41 ± 0.01% | – |
| 0.0542 ± 0.0211 µM | CCc1ccccc1NC(=O)CCCSc1nnc(CCCc2c[nH]c3ccccc23)o1 [Compound 8b] | 2.41 ± 0.03% | – |
| 0.124 ± 0.0318 µM | Cc1cc(C)cc(NC(=O)CCCSc2nnc(CCCc3c[nH]c4ccccc34)o2)c1 [Compound 8i] | 7.32 ± 0.03% | – |

Second part, the compound before the results:

| Structure (SMILES) | IC50 (Jack bean urease [1]) | hemolysis at 30 min (Hemolytic activity) | other results |
| --- | --- | --- | --- |
| CCOc1ccc(NC(=O)CCCSc2nnc(CCCc3c[nH]c4ccccc34)o2)cc1 [Compound 8a] | 0.0523 ± 0.0044 µM | 3.16 ± 0.05% | – |
| CCc1ccc(NC(=O)CCCSc2nnc(CCCc3c[nH]c4ccccc34)o2)cc1 [Compound 8c] | 0.0175 ± 0.0065 µM | 0.62 ± 0.02% | Ki (Jack bean urease [2]): 0.003 µM; Vmax (ΔA/Min) (Jack bean urease [2]; 8c concentration 0.017 μM): 6.119 × 10^−5 ΔA/Min; Vmax (ΔA/Min) (Jack bean urease [2]; 8c concentration 0.034 μM): 4.599 × 10^−5 ΔA/Min; Inhibition type (Jack bean urease [2]; Lineweaver-Burk plot): non-competitively; also recorded: Non-competitive |
| Cc1ccc(NC(=O)CCCSc2nnc(CCCc3c[nH]c4ccccc34)o2)cc1 [Compound 8f] | 0.102 ± 0.0299 µM | 3.51 ± 0.04% | – |
| NC(N)=S [Thiourea, reference compound] | – | – | IC50 (Jack bean urease [1]; read-out: Urease activity IC50 ± SEM, Jack bean urease 5 U/mL, 100 mM urea, pH 8.2, 30 min at 37 °C, triplicate): 4.75 ± 0.0546 µM |
| Cc1cccc(C)c1NC(=O)CCCSc1nnc(CCCc2c[nH]c3ccccc23)o1 [Compound 8h] | 0.0251 ± 0.0083 µM | 2.63 ± 0.02% | – |
| CC(C)(C)CC(C)(C)c1ccc(OCCO)cc1 [Triton X, reference compound] | – | 89.11 ± 0.01% | – |
| CCc1cccc(C)c1NC(=O)CCCSc1nnc(CCCc2c[nH]c3ccccc23)o1 [Compound 8j] | 0.0375 ± 0.0058 µM | 9.63 ± 0.05% | – |
